Data as given in paper PMC3401285 (Bioorganic & medicinal chemistry letters, 2012).

Key:
Format in all cases: cell-based
[1] = target: T1, M1 (Homo sapiens, UniProt P11229); experiment: Muscarinic selectivity panel, calcium mobilization; conditions: concentration up to 30 µM
T1 sequence (P11229 1-460): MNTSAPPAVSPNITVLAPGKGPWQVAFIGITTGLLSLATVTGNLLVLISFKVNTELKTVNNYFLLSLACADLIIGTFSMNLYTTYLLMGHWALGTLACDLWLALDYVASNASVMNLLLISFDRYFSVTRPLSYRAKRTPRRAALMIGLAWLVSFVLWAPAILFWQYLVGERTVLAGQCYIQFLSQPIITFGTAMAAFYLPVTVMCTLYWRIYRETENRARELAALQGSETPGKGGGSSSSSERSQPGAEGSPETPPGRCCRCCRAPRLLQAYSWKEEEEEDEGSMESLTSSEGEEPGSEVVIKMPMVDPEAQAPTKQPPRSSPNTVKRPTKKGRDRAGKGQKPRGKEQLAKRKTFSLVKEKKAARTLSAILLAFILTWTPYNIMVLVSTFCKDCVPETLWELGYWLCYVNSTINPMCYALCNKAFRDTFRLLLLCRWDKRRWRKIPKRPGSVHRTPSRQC
Summary of the method: (§1)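 CHO cells stably expressing the human receptor (M1 transfected into CHO K1; M3 and M5 lines donated), grown in Ham's F-12, 10% heat-inactivated FBS, 20 mM HEPES, 500 µg/mL G418. Cells plated at 15,000/well overnight (37 °C, 5% CO2), then loaded 45 min at 37 °C with Fluo-4 AM in HBSS, 20 mM HEPES, 2.5 mM probenecid. Compound preincubated 144 s (0.3% DMSO final) before ACh; calcium read kinetically at 37 °C.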

[2] = target: T2, M2 (Homo sapiens, UniProt P08172); experiment: Muscarinic selectivity panel, calcium mobilization; conditions: concentration up to 30 µM
T2 sequence (P08172 1-466): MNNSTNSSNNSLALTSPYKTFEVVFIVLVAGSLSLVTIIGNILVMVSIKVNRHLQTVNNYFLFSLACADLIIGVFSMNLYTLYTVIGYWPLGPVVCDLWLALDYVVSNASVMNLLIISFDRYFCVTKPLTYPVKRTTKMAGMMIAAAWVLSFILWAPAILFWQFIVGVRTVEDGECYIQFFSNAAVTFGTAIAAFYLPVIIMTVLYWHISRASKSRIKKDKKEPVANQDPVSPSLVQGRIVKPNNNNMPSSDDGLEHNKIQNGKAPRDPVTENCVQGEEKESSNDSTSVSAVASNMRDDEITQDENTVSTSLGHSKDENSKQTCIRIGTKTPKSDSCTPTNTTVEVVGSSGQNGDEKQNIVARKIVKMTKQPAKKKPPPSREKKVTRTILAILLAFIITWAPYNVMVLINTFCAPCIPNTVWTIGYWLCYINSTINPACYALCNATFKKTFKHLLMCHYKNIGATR
Summary of the method: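 CHO cells stably expressing human M2 and cotransfected with chimeric Gqi5, grown in Ham's F-12, 10% heat-inactivated FBS, 20 mM HEPES, 500 µg/mL G418 plus 500 µg/mL hygromycin B. Plated at 15,000 cells/well overnight (37 °C, 5% CO2), then Fluo-4 AM loaded 45 min at 37 °C in HBSS, 20 mM HEPES, 2.5 mM probenecid. Compound preincubated 144 s (0.3% DMSO final) before ACh; fluorescence read at 37 °C.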

[3] = target: M3 (Homo sapiens, UniProt P20309); experiment: Muscarinic selectivity panel, calcium mobilization; conditions: concentration up to 30 µM
Summary of the method: as §1

[4] = target: T3, M5 (Homo sapiens, UniProt P08912); experiment: Muscarinic selectivity panel, calcium mobilization; conditions: concentration up to 30 µM
T3 sequence (P08912 1-532): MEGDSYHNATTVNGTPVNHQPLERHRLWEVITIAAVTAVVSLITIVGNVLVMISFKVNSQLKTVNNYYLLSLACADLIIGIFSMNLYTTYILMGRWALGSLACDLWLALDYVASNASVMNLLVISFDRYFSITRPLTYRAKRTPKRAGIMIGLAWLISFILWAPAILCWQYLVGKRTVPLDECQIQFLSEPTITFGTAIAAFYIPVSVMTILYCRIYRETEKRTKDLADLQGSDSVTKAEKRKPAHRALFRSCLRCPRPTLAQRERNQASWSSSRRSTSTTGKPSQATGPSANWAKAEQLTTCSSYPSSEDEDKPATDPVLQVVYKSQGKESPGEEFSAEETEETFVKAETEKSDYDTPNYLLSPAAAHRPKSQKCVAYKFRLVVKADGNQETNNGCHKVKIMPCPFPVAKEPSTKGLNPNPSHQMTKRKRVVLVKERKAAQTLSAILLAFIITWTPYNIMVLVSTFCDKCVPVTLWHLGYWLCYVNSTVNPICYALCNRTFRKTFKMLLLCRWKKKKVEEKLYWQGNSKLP
Summary of the method: as §1

[5] = target: T4, human M4 receptor (Homo sapiens, UniProt P08173); experiment: Calcium mobilization assay, potency determination; conditions: for hM4 PAM activity (in words): hM4, text statement; for %AChmax ± SEM: efficacy as % of maximal ACh response, hM4
T4 sequence (P08173 1-479): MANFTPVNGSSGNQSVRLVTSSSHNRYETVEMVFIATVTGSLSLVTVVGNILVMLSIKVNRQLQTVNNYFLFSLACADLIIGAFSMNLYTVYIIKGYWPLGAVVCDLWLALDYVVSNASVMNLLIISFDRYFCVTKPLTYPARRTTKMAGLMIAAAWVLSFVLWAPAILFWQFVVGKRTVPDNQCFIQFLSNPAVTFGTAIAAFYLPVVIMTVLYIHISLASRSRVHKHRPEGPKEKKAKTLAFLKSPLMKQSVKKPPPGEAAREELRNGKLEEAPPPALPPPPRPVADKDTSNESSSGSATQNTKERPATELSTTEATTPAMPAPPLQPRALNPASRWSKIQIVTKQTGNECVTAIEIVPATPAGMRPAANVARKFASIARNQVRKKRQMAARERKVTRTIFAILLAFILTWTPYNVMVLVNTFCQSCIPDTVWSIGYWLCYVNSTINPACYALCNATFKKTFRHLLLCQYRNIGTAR

M3, sequence (P20309 whole entry): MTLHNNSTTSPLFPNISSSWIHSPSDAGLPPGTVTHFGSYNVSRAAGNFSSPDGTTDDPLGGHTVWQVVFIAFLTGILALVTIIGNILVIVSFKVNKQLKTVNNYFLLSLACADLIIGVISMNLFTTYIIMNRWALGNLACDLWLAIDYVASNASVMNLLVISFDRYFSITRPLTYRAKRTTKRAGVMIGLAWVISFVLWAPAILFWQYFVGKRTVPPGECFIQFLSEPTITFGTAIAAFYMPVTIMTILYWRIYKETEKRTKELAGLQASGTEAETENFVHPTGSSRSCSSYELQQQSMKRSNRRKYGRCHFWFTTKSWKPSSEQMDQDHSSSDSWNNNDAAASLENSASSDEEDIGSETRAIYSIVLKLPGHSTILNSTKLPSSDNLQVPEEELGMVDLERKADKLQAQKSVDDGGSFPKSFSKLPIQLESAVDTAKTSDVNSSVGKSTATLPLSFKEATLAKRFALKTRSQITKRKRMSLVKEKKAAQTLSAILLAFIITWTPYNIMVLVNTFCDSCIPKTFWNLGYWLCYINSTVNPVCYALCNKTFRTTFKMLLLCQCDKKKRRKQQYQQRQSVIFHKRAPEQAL

Row | hM4 PAM activity (in words) [5] | %AChmax ± SEM [5] | SMILES | also measured
1 |  |  | COc1ccc(C)c2sc(NC(=O)c3ccncc3)nc12 [Compound 21, N-(4-methoxy-7-methylbenzo[d]thiazol-2-yl)isonicotinamide] | activity at M1 [1]: inactive; activity at M2 [2]: inactive; activity at M3 [3]: inactive; activity at M5 [4]: inactive
2 | deleterious to activity |  | COc1ccc(C)c2sc(NC(=O)C3CCCOC3)nc12 (centres unmarked) [Compound 17] | 
3 |  | Weak | COc1ccc(C)c2sc(C(=O)NC3COC3)nc12 [Compound 49] | 
4 |  | Weak | COc1ccc(C)c2sc(NC(=O)C(C)C)nc12 [Compound 7] | 
5 | deleterious to activity |  | COc1ccc(C)c2sc(NC(=O)C3CCCCO3)nc12 (centres unmarked) [Compound 16] | 
6 |  | Weak | COc1ccc(C)c2sc(C(=O)NC3CCCC3)nc12 [Compound 48] | 
7 |  | Weak | COc1ccc(C)c2sc(C(=O)Nc3ccncc3)nc12 [Compound 44] | 

Row | SMILES | hM4 PAM activity (in words) [5] | %AChmax ± SEM [5] | also measured
8 | O=C(Nc1nc2ccccc2s1)C1CCCCO1 (centres unmarked) [Compound 50] | not tolerated |  | 
